Measured values as given in ChEMBL document CHEMBL4052828, “Discovery of 4-((7H-Pyrrolo[2,3-d]pyrimidin-4-yl)amino)-N-(4-((4-methylpiperazin-1-yl)methyl)phenyl)-1H-pyrazole-3-carboxamide (FN-1501), an FLT3- and CDK-Kinase Inhibitor with Potentially High Efficiency against Acute Myelocytic Leukemia” (J Med Chem, 2018).
Calls of active or inactive are those of the source. The calls are words filed in the database; no cut-off is given here.

Columns and labels:
[1] = molecular target: Receptor-type tyrosine-protein kinase FLT3 (Homo sapiens) (UniProt P36888); settings: 1 uM
MV4-11 [2] = assay: Induction of apoptosis in human MV4-11 cells assessed as early apoptotic cells at 2 uM after 24 hrs by annexin V-FITC/propidium iodide staining-based flow cytometric method (reference value: 3.54%); type: functional
[3] = molecular target: Receptor-type tyrosine-protein kinase FLT3 (Homo sapiens) (UniProt P36888); settings: 1 uM; remark: listed apart in the source
[4] = molecular target: Receptor-type tyrosine-protein kinase FLT3 (Homo sapiens) (UniProt P36888); settings: 1 uM; remark: listed apart in the source
MV4-11 [5] = assay: Induction of apoptosis in human MV4-11 cells assessed as late apoptotic cells at 2 uM after 24 hrs by annexin V-FITC/propidium iodide staining-based flow cytometric method (reference value: 2.54%); type: functional
[6] = molecular target: Receptor-type tyrosine-protein kinase FLT3 (Homo sapiens) (UniProt P36888); settings: 1 uM; remark: listed apart in the source
MV4-11 [7] = assay: Cell cycle arrest in human MV4-11 cells assessed as accumulation at G0/G1 phase at 0.2 uM after 24 hrs by propidium iodide/BrdU staining-based flow cytometric method; type: functional
Outline: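 Cells treated with compound for 24 h, then fixed. Double-stained with propidium iodide and BrdU for flow cytometric analysis of cell cycle distribution.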

MV4-11 [8] = assay: Growth inhibition of human MV4-11 cells after 72 hrs by CellTiter-Glo assay; type: functional, cell-based; settings: MV4-11, 72 h
Outline: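 MV4-11 cells grown in IMDM with 10% FBS, 2% L-glutamine and 1% pen/strep at 37 °C, 5% CO2. Seeded at 10000 cells/well and exposed to compound at various concentrations for 72 h. Viability read by CellTiter-Glo luminescence.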

CDK2/Cyclin A1 = CDK2/Cyclin A1 (Homo sapiens, UniProt P24941); assay: Inhibition of human CDK2/Cyclin A1 using histone H1 as substrate preincubated for 20 mins followed by [gamma-33P]-ATP addition measure after 120 mins by filter binding method; type: protein-complex assay
Outline: (§1)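 Compound preincubated with kinase 20 min at room temperature. Filter-binding read-out, curve-fitted IC50; mean ± SD of three independent experiments.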

[9] = molecular target: ALK tyrosine kinase receptor (Homo sapiens, UniProt Q9UM73); assay: Inhibition of human ALK using poly[Glu:Tyr] (4:1) as substrate preincubated for 20 mins followed by [gamma-33P]-ATP addition measure after 120 mins by filter binding method
ALK tyrosine kinase receptor, sequence (Q9UM73 whole entry): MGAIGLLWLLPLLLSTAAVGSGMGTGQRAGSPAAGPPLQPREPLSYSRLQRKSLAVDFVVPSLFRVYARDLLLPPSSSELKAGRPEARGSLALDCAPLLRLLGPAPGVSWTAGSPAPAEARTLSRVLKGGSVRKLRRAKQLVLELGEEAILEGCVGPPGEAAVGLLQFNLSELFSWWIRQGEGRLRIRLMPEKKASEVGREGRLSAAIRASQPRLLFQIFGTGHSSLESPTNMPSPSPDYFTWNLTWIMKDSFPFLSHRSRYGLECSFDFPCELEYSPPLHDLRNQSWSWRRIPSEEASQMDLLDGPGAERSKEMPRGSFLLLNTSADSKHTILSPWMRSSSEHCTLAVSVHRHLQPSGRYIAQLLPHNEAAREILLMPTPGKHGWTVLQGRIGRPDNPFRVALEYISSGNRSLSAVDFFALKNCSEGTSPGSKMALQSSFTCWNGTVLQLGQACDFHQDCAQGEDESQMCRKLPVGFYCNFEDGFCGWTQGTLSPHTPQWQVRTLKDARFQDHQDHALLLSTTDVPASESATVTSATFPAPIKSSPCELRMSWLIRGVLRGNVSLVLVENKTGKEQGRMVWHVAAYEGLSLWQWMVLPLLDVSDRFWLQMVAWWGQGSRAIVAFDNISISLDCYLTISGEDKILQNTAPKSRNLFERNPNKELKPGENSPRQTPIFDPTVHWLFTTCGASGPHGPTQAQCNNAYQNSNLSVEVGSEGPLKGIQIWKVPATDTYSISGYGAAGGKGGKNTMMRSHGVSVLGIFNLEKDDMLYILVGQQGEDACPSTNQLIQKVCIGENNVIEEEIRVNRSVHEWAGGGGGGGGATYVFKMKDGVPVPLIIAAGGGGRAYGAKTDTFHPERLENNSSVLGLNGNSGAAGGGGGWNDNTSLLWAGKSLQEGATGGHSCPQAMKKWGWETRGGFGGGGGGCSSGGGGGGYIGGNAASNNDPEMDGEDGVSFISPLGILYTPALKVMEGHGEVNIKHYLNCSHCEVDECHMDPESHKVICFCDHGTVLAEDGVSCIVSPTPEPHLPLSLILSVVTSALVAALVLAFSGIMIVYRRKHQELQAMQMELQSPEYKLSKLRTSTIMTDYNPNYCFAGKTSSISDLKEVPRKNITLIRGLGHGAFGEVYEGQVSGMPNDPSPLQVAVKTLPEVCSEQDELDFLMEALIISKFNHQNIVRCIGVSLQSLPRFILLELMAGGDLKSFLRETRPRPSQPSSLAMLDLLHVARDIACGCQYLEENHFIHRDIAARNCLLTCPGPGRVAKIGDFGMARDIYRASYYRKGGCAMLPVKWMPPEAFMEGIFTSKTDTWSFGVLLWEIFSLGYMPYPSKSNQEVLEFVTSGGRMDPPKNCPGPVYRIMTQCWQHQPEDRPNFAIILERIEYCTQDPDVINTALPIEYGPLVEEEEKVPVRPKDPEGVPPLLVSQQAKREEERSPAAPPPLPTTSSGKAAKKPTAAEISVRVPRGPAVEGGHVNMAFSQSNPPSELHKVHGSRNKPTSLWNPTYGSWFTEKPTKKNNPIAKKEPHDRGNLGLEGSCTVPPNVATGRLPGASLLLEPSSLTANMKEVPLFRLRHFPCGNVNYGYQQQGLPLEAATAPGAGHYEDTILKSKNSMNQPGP
Outline: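 Compound in DMSO was added to the kinase mixture for 20 min at room temperature. The reaction was started with 10 μM [γ-33P]ATP and run 120 min at 25 °C.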

NCI-H82 = assay: Growth inhibition of human NCI-H82 cells after 72 hrs by CellTiter-Glo assay; type: functional; settings: NCI-H82, 72 h
MGC-803 = assay: Growth inhibition of human MGC803 cells after 72 hrs by CellTiter-Glo assay; type: functional; settings: MGC-803, 72 h
MCF7 = assay: Growth inhibition of human MCF7 cells after 72 hrs by CellTiter-Glo assay; type: functional; settings: MCF7, 72 h
RS4-11 = assay: Growth inhibition of human RS4:11 cells after 72 hrs by CellTiter-Glo assay; type: functional; settings: RS4-11, 72 h
[10] = molecular target: Cyclin-dependent kinase 4/cyclin D1 (Homo sapiens, UniProt P11802); assay: Inhibition of human CDK4/Cyclin D1 using RB protein as substrate preincubated for 20 mins followed by [gamma-33P]-ATP addition measure after 120 mins by filter binding method; type: protein-complex assay
Cyclin-dependent kinase 4/cyclin D1, sequence (P11802 whole entry): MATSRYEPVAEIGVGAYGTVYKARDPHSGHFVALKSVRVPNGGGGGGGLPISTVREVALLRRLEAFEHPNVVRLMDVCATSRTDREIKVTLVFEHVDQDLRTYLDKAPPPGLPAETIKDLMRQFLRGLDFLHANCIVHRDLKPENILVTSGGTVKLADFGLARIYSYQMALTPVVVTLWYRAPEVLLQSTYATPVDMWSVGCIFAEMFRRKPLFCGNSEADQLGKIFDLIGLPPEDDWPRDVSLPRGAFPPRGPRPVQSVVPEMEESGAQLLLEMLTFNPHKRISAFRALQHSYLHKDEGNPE
Cyclin-dependent kinase 4/cyclin D1, sequence (P24385 whole entry, further chain): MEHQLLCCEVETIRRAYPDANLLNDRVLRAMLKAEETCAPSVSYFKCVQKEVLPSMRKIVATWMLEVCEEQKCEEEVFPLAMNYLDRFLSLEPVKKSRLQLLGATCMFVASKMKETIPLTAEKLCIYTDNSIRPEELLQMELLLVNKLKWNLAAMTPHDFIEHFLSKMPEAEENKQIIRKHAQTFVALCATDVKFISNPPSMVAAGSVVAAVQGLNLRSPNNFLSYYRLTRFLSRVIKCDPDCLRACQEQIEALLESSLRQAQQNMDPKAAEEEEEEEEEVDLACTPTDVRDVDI
Outline: (§2)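 Compound preincubated with kinase 20 min at room temperature. Reaction started with 10 μM [γ-33P]ATP and run 120 min at 25°C. Filter-binding read-out, curve-fitted IC50; mean ± SD of three independent experiments.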

HCT-116 = assay: Growth inhibition of human HCT116 cells after 72 hrs by CellTiter-Glo assay; type: functional; settings: HCT-116, 72 h
[11] = molecular target: T1, Receptor-type tyrosine-protein kinase FLT3 (Homo sapiens, UniProt P36888); assay: Inhibition of human FLT3 using EAIYAAPFAKKK as substrate preincubated for 20 mins followed by [gamma-33P]-ATP addition measure after 120 mins by filter binding method
T1 sequence (P36888 whole entry): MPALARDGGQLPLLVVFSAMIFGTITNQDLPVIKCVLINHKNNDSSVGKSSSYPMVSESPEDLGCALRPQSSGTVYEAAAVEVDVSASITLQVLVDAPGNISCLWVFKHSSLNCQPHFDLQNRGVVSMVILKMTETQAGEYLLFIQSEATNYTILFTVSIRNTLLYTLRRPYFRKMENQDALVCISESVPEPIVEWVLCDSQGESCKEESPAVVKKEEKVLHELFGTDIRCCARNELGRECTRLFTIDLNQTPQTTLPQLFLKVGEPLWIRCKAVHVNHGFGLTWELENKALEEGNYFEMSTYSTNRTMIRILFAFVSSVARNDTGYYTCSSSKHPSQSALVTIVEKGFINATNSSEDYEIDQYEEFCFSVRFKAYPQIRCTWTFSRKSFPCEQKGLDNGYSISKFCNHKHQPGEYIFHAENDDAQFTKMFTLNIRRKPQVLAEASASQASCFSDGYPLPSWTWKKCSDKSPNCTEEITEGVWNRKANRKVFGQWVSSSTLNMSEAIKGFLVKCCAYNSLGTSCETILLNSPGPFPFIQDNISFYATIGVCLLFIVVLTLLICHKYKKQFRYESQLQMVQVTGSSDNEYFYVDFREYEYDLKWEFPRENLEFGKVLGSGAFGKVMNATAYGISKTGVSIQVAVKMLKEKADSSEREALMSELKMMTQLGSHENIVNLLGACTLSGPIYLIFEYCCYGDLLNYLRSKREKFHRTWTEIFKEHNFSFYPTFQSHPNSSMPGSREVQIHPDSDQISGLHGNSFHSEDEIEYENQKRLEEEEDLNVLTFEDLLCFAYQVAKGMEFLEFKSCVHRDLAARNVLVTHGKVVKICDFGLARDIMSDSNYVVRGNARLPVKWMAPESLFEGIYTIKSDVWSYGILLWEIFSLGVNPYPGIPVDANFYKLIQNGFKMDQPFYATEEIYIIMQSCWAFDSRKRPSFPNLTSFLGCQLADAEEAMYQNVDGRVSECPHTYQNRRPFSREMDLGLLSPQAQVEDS
Outline: as §1

CDK6/cyclin D1 = CDK6/cyclin D1 (Homo sapiens, UniProt Q00534); assay: Inhibition of human CDK6/Cyclin D1 using RB protein as substrate preincubated for 20 mins followed by [gamma-33P]-ATP addition measure after 120 mins by filter binding method; type: protein-complex assay
CDK6/cyclin D1, sequence (P24385 whole entry): as the sequence (P24385 whole entry, further chain) above
CDK6/cyclin D1, sequence (Q00534 whole entry): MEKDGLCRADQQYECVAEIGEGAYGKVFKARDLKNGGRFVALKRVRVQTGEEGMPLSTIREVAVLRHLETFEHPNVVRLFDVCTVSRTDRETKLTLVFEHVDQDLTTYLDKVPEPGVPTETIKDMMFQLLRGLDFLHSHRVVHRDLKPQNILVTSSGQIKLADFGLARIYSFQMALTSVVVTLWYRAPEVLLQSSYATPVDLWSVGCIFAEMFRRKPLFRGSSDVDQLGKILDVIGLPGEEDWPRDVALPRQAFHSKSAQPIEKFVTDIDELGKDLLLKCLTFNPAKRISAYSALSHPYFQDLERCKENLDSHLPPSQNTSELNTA
Outline: as §2

MV4-11 [12] = assay: Antitumor activity against human MV4-11 cells xenografted in nu/nu mouse assessed as tumor growth inhibition at 50 mg/kg, iv qd measured on day 21 relative to vehicle-treated control; type: functional; settings: MV4-11, iv, 504 h, read-out: TGI
Outline: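 Female nu/nu mice bearing MV4-11 xenografts; dosing began once tumors reached 200 mm3. Given iv once daily for 21 days, with a vehicle-only group. Body weight and tumor size tracked relative to initial values, set as 100%. Tumors weighed at the end of the 22-day treatment period.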

| inhibition [1] | inhibition [3] | inhibition [4] | inhibition [6] | IC50 (MV4-11 [8]) [µM] | IC50 (CDK2/Cyclin A1) [µM] | IC50 [9] [µM] | GI50 (NCI-H82) [µM] | GI50 (MGC-803) [µM] | GI50 (MCF7) [µM] | GI50 (RS4-11) [µM] | IC50 [10] [µM] | GI50 (HCT-116) [µM] | IC50 [11] [µM] | IC50 (CDK6/cyclin D1) [µM] | Compound | Activity (MV4-11 [2]) [%] | Activity (MV4-11 [5]) [%] | Activity (MV4-11 [7]) | inhibition in vivo at 50 mg/kg (MV4-11 [12]) [%] |
| --- | --- | --- | --- | --- | --- | --- | --- | --- | --- | --- | --- | --- | --- | --- | --- | --- | --- | --- | --- |
| Active | Active | Active | Active | 0.004 | – | – | – | – | – | – | – | – | – | – | CNC(=O)c1cc(Oc2ccc(NC(=O)Nc3ccc(Cl)c(C(F)(F)F)c3)cc2)ccn1 [SORAFENIB] | 51.35 | 23.97 | Active | – |
| – | – | – | – | 0.019 | 0.00585 to 0.00947 | 0.0941 | 0.17 | 0.16 | 0.62 | 0.13 | 0.00333 to 0.00557 | 0.37 | 0.000438 to 0.0006 | 0.00424 to 0.0045 | CN1CCN(Cc2ccc(NC(=O)c3n[nH]cc3Nc3ncnc4sccc34)cc2)CC1 | – | – | – | – |
| – | – | – | – | – | – | – | – | – | – | – | – | – | – | – | Nc1ccn([C@@H]2O[C@H](CO)[C@@H](O)[C@@H]2O)c(=O)n1 [CYTARABINE] | – | – | – | 61.9 |
